Experimental data: ChEMBL document CHEMBL3580613, “First enantiospecific syntheses of marine merosesquiterpenes neopetrosiquinones a and B: evaluation of biological activity” (J Nat Prod, 2015)
The source made the active and inactive calls. No cut-off for these calls is given here.

Legend:
A549 [1] = assay: Induction of apoptosis in 24 hrs serum-starved human A549 cells assessed as accumulation at subG1 phase at antiproliferative IC50 incubated for 24 hrs by propidium iodide staining based flow cytometry (reference value: 3.5 +/- 1.1%); type: functional
A549 [2] = assay: Induction of cell cycle arrest in 24 hrs serum-starved human A549 cells assessed as accumulation at G0-G1 phase at 2 times antiproliferative IC50 incubated for 24 hrs by propidium iodide staining based flow cytometry (reference value: 62 +/- 1%); type: functional
T84 [3] = assay: Induction of apoptosis in 24 hrs serum-starved human T84 cells assessed as accumulation at subG1 phase at antiproliferative IC50 incubated for 24 hrs by propidium iodide staining based flow cytometry (reference value: 4 +/- 0.3%); type: functional
MCF7 [4] = assay: Induction of cell cycle arrest in 24 hrs serum-starved human MCF7 cells assessed as accumulation at G0-G1 phase at antiproliferative IC50 incubated for 24 hrs by propidium iodide staining based flow cytometry (reference value: 51 +/- 0.9%); type: functional
T84 [5] = assay: Induction of cell cycle arrest in 24 hrs serum-starved human T84 cells assessed as accumulation at S phase at antiproliferative IC50 incubated for 24 hrs by propidium iodide staining based flow cytometry (reference value: 13 +/- 0.6%); type: functional
T84 [6] = assay: Induction of cell cycle arrest in 24 hrs serum-starved human T84 cells assessed as accumulation at G2-M phase at 2 times antiproliferative IC50 incubated for 24 hrs by propidium iodide staining based flow cytometry (reference value: 18 +/- 1%); type: functional
MCF7 [7] = assay: Induction of apoptosis in human MCF7 cells at 2 times antiproliferative IC50 incubated for 6 hrs by fluorescence microscopy based TUNEL DNA fragmentation assay; type: functional, cell-based
T84 [8] = assay: Induction of cell cycle arrest in 24 hrs serum-starved human T84 cells assessed as accumulation at G0-G1 phase at antiproliferative IC50 incubated for 24 hrs by propidium iodide staining based flow cytometry (reference value: 65 +/- 1.1%); type: functional
MCF7 [9] = assay: Induction of cell cycle arrest in 24 hrs serum-starved human MCF7 cells assessed as accumulation at S phase at antiproliferative IC50 incubated for 24 hrs by propidium iodide staining based flow cytometry (reference value: 17 +/- 0.8%); type: functional
A549 [10] = assay: Induction of apoptosis in 24 hrs serum-starved human A549 cells assessed as accumulation at subG1 phase at 2 times antiproliferative IC50 incubated for 24 hrs by propidium iodide staining based flow cytometry (reference value: 3.5 +/- 1.1%); type: functional
A549 [11] = assay: Induction of cell cycle arrest in 24 hrs serum-starved human A549 cells assessed as accumulation at S phase at 2 times antiproliferative IC50 incubated for 24 hrs by propidium iodide staining based flow cytometry (reference value: 12 +/- 0.9%); type: functional
A549 [12] = assay: Antiproliferative activity against human A549 cells incubated for 3 days by sulforhodamine B assay; type: functional, cell-based; details: A549, 72 h
Procedure, shortened: (§1)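 Cells in DMEM with 10% heat-inactivated FBS, penicillin–streptomycin and 2 mM L-glutamine at 37 °C, 5% CO2. Seeded at 5 × 10^3 cells/cm2 in quadruplicate. After 24 h, exposed to increasing compound concentrations for 3 days. Fixed with cold 10% TCA, stained with 0.4% sulforhodamine in 1% acetic acid, dye solubilized in 10 mM Tris-base pH 10.5, OD read at 492 nm. IC50 by linear interpolation on semilog dose–response curve. Mean ± SEM of four independent determinations.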

MCF7 [13] = assay: Induction of cell cycle arrest in 24 hrs serum-starved human MCF7 cells assessed as accumulation at G2-M phase at 2 times antiproliferative IC50 incubated for 24 hrs by propidium iodide staining based flow cytometry (reference value: 28 +/- 0.3%); type: functional
MCF7 [14] = assay: Induction of cell cycle arrest in 24 hrs serum-starved human MCF7 cells assessed as accumulation at S phase at 2 times antiproliferative IC50 incubated for 24 hrs by propidium iodide staining based flow cytometry (reference value: 17 +/- 0.8%); type: functional
MCF7 [15] = assay: Induction of apoptosis in 24 hrs serum-starved human MCF7 cells assessed as accumulation at subG1 phase at 2 times antiproliferative IC50 incubated for 24 hrs by propidium iodide staining based flow cytometry (reference value: 4 +/- 1.1%); type: functional
MCF7 [16] = assay: Induction of cell cycle arrest in 24 hrs serum-starved human MCF7 cells assessed as accumulation at G0-G1 phase at 2 times antiproliferative IC50 incubated for 24 hrs by propidium iodide staining based flow cytometry (reference value: 51 +/- 0.9%); type: functional
T84 [17] = assay: Induction of cell cycle arrest in 24 hrs serum-starved human T84 cells assessed as accumulation at S phase at 2 times antiproliferative IC50 incubated for 24 hrs by propidium iodide staining based flow cytometry (reference value: 13 +/- 0.6%); type: functional
A549 [18] = assay: Induction of cell cycle arrest in 24 hrs serum-starved human A549 cells assessed as accumulation at S phase at antiproliferative IC50 incubated for 24 hrs by propidium iodide staining based flow cytometry (reference value: 12 +/- 0.9%); type: functional
A549 [19] = assay: Induction of cell cycle arrest in 24 hrs serum-starved human A549 cells assessed as accumulation at G2-M phase at antiproliferative IC50 incubated for 24 hrs by propidium iodide staining based flow cytometry (reference value: 22 +/- 1.8%); type: functional
A549 [20] = assay: Induction of cell cycle arrest in 24 hrs serum-starved human A549 cells assessed as accumulation at G0-G1 phase at antiproliferative IC50 incubated for 24 hrs by propidium iodide staining based flow cytometry (reference value: 62 +/- 1%); type: functional
T84 [21] = assay: Induction of apoptosis in 24 hrs serum-starved human T84 cells assessed as accumulation at subG1 phase at 2 times antiproliferative IC50 incubated for 24 hrs by propidium iodide staining based flow cytometry (reference value: 4 +/- 0.3%); type: functional
T84 [22] = assay: Induction of cell cycle arrest in 24 hrs serum-starved human T84 cells assessed as accumulation at G2-M phase at antiproliferative IC50 incubated for 24 hrs by propidium iodide staining based flow cytometry (reference value: 18 +/- 1%); type: functional
A549 [23] = assay: Induction of cell cycle arrest in 24 hrs serum-starved human A549 cells assessed as accumulation at G2-M phase at 2 times antiproliferative IC50 incubated for 24 hrs by propidium iodide staining based flow cytometry (reference value: 22 +/- 1.8%); type: functional
MCF7 [24] = assay: Induction of apoptosis in 24 hrs serum-starved human MCF7 cells assessed as accumulation at subG1 phase at antiproliferative IC50 incubated for 24 hrs by propidium iodide staining based flow cytometry (reference value: 4 +/- 1.1%); type: functional
T84 [25] = assay: Antiproliferative activity against human T84 cells incubated for 3 days by sulforhodamine B assay; type: functional, cell-based; details: T84, 72 h; procedure, shortened: as §1
T84 [26] = assay: Induction of cell cycle arrest in 24 hrs serum-starved human T84 cells assessed as accumulation at G0-G1 phase at 2 times antiproliferative IC50 incubated for 24 hrs by propidium iodide staining based flow cytometry (reference value: 65 +/- 1.1%); type: functional
MCF7 [27] = assay: Antiproliferative activity against human MCF7 cells incubated for 3 days by sulforhodamine B assay; type: functional, cell-based; details: MCF7, 72 h; procedure, shortened: as §1
MCF7 [28] = assay: Induction of cell cycle arrest in 24 hrs serum-starved human MCF7 cells assessed as accumulation at G2-M phase at antiproliferative IC50 incubated for 24 hrs by propidium iodide staining based flow cytometry (reference value: 28 +/- 0.3%); type: functional
MCF7 [29] = assay: Induction of apoptosis in human MCF7 cells at antiproliferative IC50 incubated for 6 hrs by fluorescence microscopy based TUNEL DNA fragmentation assay; type: functional, cell-based
Trypanosoma cruzi = assay: Antiparasitic activity against Trypanosoma cruzi; type: functional, organism-based

Q: For `COc1ccc(OC)c2cc3c(cc12)C(=O)C[C@H]1[C@@](C)(CO)CCC[C@]31C`, which Activity (A549 [1]) is on record?
A: 5.7%

Q: And the Activity (A549 [2])?
A: 67%

Q: What about the Activity (T84 [3]) of the same compound?
A: 5.7%

Q: What about the Activity (MCF7 [4]) of the same compound?
A: 66%

Q: What about the Activity (T84 [5]) of the same compound?
A: 15%

Q: What about the Activity (T84 [6]) of the same compound?
A: 6.1%

Q: What about the Activity (MCF7 [7]) of the same compound?
A: Active

Q: What about the Activity (T84 [8]) of the same compound?
A: 68%

Q: What about the Activity (MCF7 [9]) of the same compound?
A: 11%

Q: And the Activity (A549 [10])?
A: 18%

Q: And the Activity (A549 [11])?
A: 7.5%

Q: And the IC50 (A549 [12])?
A: 21 µM

Q: And the Activity (MCF7 [13])?
A: 1%

Q: And the Activity (MCF7 [14])?
A: 0.7%

Q: And the Activity (MCF7 [15])?
A: 91%

Q: What about the Activity (MCF7 [16]) of the same compound?
A: 6.9%

Q: What about the Activity (T84 [17]) of the same compound?
A: 9.4%

Q: What about the Activity (A549 [18]) of the same compound?
A: 12%

Q: What about the Activity (A549 [19]) of the same compound?
A: 14%

Q: And the Activity (A549 [20])?
A: 68%

Q: What about the Activity (T84 [21]) of the same compound?
A: 8.2%

Q: What about the Activity (T84 [22]) of the same compound?
A: 12%

Q: What about the Activity (A549 [23]) of the same compound?
A: 8%

Q: What about the Activity (MCF7 [24]) of the same compound?
A: 6.6%

Q: And the IC50 (T84 [25])?
A: 42 µM

Q: And the Activity (T84 [26])?
A: 76%

Q: What about the IC50 (MCF7 [27]) of the same compound?
A: 33 µM

Q: What about the Activity (MCF7 [28]) of the same compound?
A: 17%

Q: Which results are given for `C[C@]1(CO)CCC[C@]2(C)c3cc4c(cc3C=C[C@@H]12)C(=O)C=CC4=O`?
A: Activity (A549 [1]): 4%; Activity (A549 [2]): 67%; Activity (T84 [3]): 6.2%; Activity (MCF7 [4]): 39%; Activity (T84 [5]): 17%; Activity (T84 [6]): 7.1%; Activity (T84 [8]): 59%; Activity (MCF7 [9]): 12%; Activity (A549 [10]): 6.1%; Activity (A549 [11]): 12%; IC50 (A549 [12]): 8.3 µM; Activity (MCF7 [13]): 1.7%; Activity (MCF7 [14]): 0.7%; Activity (MCF7 [29]): Active; Activity (MCF7 [15]): 93%; Activity (MCF7 [16]): 5%; Activity (T84 [17]): 9%; Activity (A549 [18]): 16%; Activity (A549 [19]): 17%; Activity (A549 [20]): 62%; Activity (T84 [21]): 14%; Activity (T84 [22]): 18%; Activity (A549 [23]): 15%; Activity (MCF7 [24]): 32%; IC50 (T84 [25]): 11.5 µM; Activity (T84 [26]): 71%; IC50 (MCF7 [27]): 7.7 µM; Activity (MCF7 [28]): 17%

Q: What does the source list for `C[C@]1(CO)CCC[C@]2(C)c3cc4c(cc3C(=O)C[C@@H]12)C(=O)C=CC4=O`?
A: Activity (A549 [1]): 3.9%; Activity (A549 [2]): 59%; Activity (T84 [3]): 5.6%; Activity (MCF7 [4]): 37%; Activity (T84 [5]): 15%; Activity (T84 [6]): 15%; Activity (T84 [8]): 63%; Activity (MCF7 [9]): 9.4%; Activity (A549 [10]): 8.1%; Activity (A549 [11]): 16%; IC50 (A549 [12]): 4.1 µM; Activity (MCF7 [13]): 9.7%; Activity (MCF7 [14]): 6.4%; Activity (MCF7 [29]): Active; Activity (MCF7 [15]): 60%; Activity (MCF7 [16]): 24%; Activity (T84 [17]): 17%; Activity (A549 [18]): 14%; Activity (A549 [19]): 20%; Activity (A549 [20]): 63%; Activity (T84 [21]): 6.3%; Activity (T84 [22]): 17%; Activity (A549 [23]): 17%; Activity (MCF7 [24]): 34%; IC50 (T84 [25]): 8 µM; Activity (T84 [26]): 62%; IC50 (MCF7 [27]): 6.6 µM; Activity (MCF7 [28]): 19%

Q: For `CC1(C)CCC[C@@]2(C)c3cc4c(cc3CC[C@H]12)C(=O)C=CC4=O` [CYCLOZONARONE], which IC50 (Trypanosoma cruzi) is on record?
A: 0.7 µM
